Measurements taken from ChEMBL document CHEMBL3593182, “Phytochemical Investigation of the Constituents Derived from the Australian Plant Macropidia fuliginosa” (2015).
Activity calls are given as the source filed them. No cut-off for these calls is given here.

What was measured:
Candida albicans [1] = assay: Antimicrobial activity against Candida albicans ATCC 10231 assessed as zone of inhibition at 5230 uM incubated overnight at 37 degC; format: functional, organism-based
Escherichia coli [2] = assay: Antimicrobial activity against Escherichia coli ATCC 25922 assessed as zone of inhibition at 3030 uM incubated overnight at 37 degC; format: functional, organism-based
Method in brief: (§1)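 Pure isolates screened against a panel of five bacteria and one fungus, each at a single concentration within 1639–5230 μM. A commercial antibiotic and antifungal agent were tested in parallel as references. Growth inhibition was recorded as the zone of inhibition.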

Staphylococcus aureus [3] = assay: Antimicrobial activity against Staphylococcus aureus ATCC 25923 assessed as zone of inhibition at 3030 uM incubated overnight at 37 degC; format: functional, organism-based; method in brief: as §1
Staphylococcus aureus [4] = assay: Antimicrobial activity against methicillin-resistant Staphylococcus aureus 344/2-32 assessed as zone of inhibition at 3030 uM incubated overnight at 37 degC; format: functional, organism-based
Pseudomonas aeruginosa [5] = assay: Antimicrobial activity against Pseudomonas aeruginosa ATCC 27853 assessed as zone of inhibition at 3030 uM incubated overnight at 37 degC; format: functional; settings: read-out: IZ; method in brief: as §1
Streptococcus pyogenes [6] = assay: Antimicrobial activity against Streptococcus pyogenes 345/1 assessed as zone of inhibition at 3030 uM incubated overnight at 37 degC; format: functional, organism-based; method in brief: as §1
Candida albicans [7] = assay: Antimicrobial activity against Candida albicans ATCC 10231 assessed as zone of inhibition at 3030 uM incubated overnight at 37 degC; format: functional, organism-based; method in brief: as §1
Escherichia coli [8] = assay: Antimicrobial activity against Escherichia coli ATCC 25922 assessed as zone of inhibition at 3905 uM incubated overnight at 37 degC; format: functional, organism-based; method in brief: as §1
Staphylococcus aureus [9] = assay: Antimicrobial activity against Staphylococcus aureus ATCC 25923 assessed as zone of inhibition at 3905 uM incubated overnight at 37 degC; format: functional, organism-based; method in brief: as §1
Staphylococcus aureus [10] = assay: Antimicrobial activity against methicillin-resistant Staphylococcus aureus 344/2-32 assessed as zone of inhibition at 3905 uM incubated overnight at 37 degC; format: functional, organism-based
Pseudomonas aeruginosa [11] = assay: Antimicrobial activity against Pseudomonas aeruginosa ATCC 27853 assessed as zone of inhibition at 3905 uM incubated overnight at 37 degC; format: functional, organism-based; method in brief: as §1
Streptococcus pyogenes [12] = assay: Antimicrobial activity against Streptococcus pyogenes 345/1 assessed as zone of inhibition at 3905 uM incubated overnight at 37 degC; format: functional; settings: read-out: IZ
Candida albicans [13] = assay: Antimicrobial activity against Candida albicans ATCC 10231 assessed as zone of inhibition at 3905 uM incubated overnight at 37 degC; format: functional, organism-based; method in brief: as §1
Escherichia coli [14] = assay: Antimicrobial activity against Escherichia coli ATCC 25922 assessed as zone of inhibition at 2862 uM incubated overnight at 37 degC; format: functional, organism-based; method in brief: as §1
Staphylococcus aureus [15] = assay: Antimicrobial activity against Staphylococcus aureus ATCC 25923 assessed as zone of inhibition at 2862 uM incubated overnight at 37 degC; format: functional; settings: read-out: IZ; method in brief: as §1
Staphylococcus aureus [16] = assay: Antimicrobial activity against methicillin-resistant Staphylococcus aureus 344/2-32 assessed as zone of inhibition at 2862 uM incubated overnight at 37 degC; format: functional; settings: read-out: IZ
Pseudomonas aeruginosa [17] = assay: Antimicrobial activity against Pseudomonas aeruginosa ATCC 27853 assessed as zone of inhibition at 2862 uM incubated overnight at 37 degC; format: functional; settings: read-out: IZ; method in brief: as §1
Streptococcus pyogenes [18] = assay: Antimicrobial activity against Streptococcus pyogenes 345/1 assessed as zone of inhibition at 2862 uM incubated overnight at 37 degC; format: functional; settings: read-out: IZ; method in brief: as §1
Escherichia coli [19] = assay: Antimicrobial activity against Escherichia coli ATCC 25922 assessed as zone of inhibition at 2211 uM incubated overnight at 37 degC; format: functional, organism-based; method in brief: as §1
Staphylococcus aureus [20] = assay: Antimicrobial activity against Staphylococcus aureus ATCC 25923 assessed as zone of inhibition at 2211 uM incubated overnight at 37 degC; format: functional; settings: read-out: IZ; method in brief: as §1
Staphylococcus aureus [21] = assay: Antimicrobial activity against methicillin-resistant Staphylococcus aureus 344/2-32 assessed as zone of inhibition at 2211 uM incubated overnight at 37 degC; format: functional, organism-based
Pseudomonas aeruginosa [22] = assay: Antimicrobial activity against Pseudomonas aeruginosa ATCC 27853 assessed as zone of inhibition at 2211 uM incubated overnight at 37 degC; format: functional, organism-based; method in brief: as §1
Streptococcus pyogenes [23] = assay: Antimicrobial activity against Streptococcus pyogenes 345/1 assessed as zone of inhibition at 2211 uM incubated overnight at 37 degC; format: functional; settings: read-out: IZ; method in brief: as §1
Candida albicans [24] = assay: Antimicrobial activity against Candida albicans ATCC 10231 assessed as zone of inhibition at 2211 uM incubated overnight at 37 degC; format: functional, organism-based; method in brief: as §1
Escherichia coli [25] = assay: Antimicrobial activity against Escherichia coli ATCC 25922 assessed as zone of inhibition at 2762 uM incubated overnight at 37 degC; format: functional, organism-based; method in brief: as §1
Staphylococcus aureus [26] = assay: Antimicrobial activity against Staphylococcus aureus ATCC 25923 assessed as zone of inhibition at 2762 uM incubated overnight at 37 degC; format: functional; settings: read-out: IZ; method in brief: as §1
Staphylococcus aureus [27] = assay: Antimicrobial activity against methicillin-resistant Staphylococcus aureus 344/2-32 assessed as zone of inhibition at 2762 uM incubated overnight at 37 degC; format: functional, organism-based
Pseudomonas aeruginosa [28] = assay: Antimicrobial activity against Pseudomonas aeruginosa ATCC 27853 assessed as zone of inhibition at 2762 uM incubated overnight at 37 degC; format: functional, organism-based; method in brief: as §1
Streptococcus pyogenes [29] = assay: Antimicrobial activity against Streptococcus pyogenes 345/1 assessed as zone of inhibition at 2762 uM incubated overnight at 37 degC; format: functional; settings: read-out: IZ; method in brief: as §1
Candida albicans [30] = assay: Antimicrobial activity against Candida albicans ATCC 10231 assessed as zone of inhibition at 2762 uM incubated overnight at 37 degC; format: functional, organism-based; method in brief: as §1

Q: For `COC(=O)Nc1nc2ccccc2[nH]1`, which “inhibition zone (IZ)” value (Candida albicans [1]) is on record?
A: Its value is “inactive”.

Q: What does the source list for `O=C(/C=C/c1ccc(O)cc1)c1c(O)cc(O)cc1O[C@@H]1O[C@H](CO)[C@@H](O)[C@H](O)[C@H]1O`?
A: inhibition zone (IZ) (Escherichia coli [2]): inactive; inhibition zone (IZ) (Staphylococcus aureus [3]): inactive; inhibition zone (IZ) (Staphylococcus aureus [4]): inactive; zone of inhibition at 3030 µM (Pseudomonas aeruginosa [5]): 2 mm; inhibition zone (IZ) (Streptococcus pyogenes [6]): inactive; inhibition zone (IZ) (Candida albicans [7]): inactive

Q: With `O=C1C(c2ccccc2)=Cc2cccc3cccc1c23` as the molecule, how does the “inhibition zone (IZ)” value (Escherichia coli [8]) read?
A: Its value is “inactive”.

Q: What about the “inhibition zone (IZ)” value (Staphylococcus aureus [9]) of the same molecule?
A: The value was “inactive”.

Q: What about the “inhibition zone (IZ)” value (Staphylococcus aureus [10]) of the same molecule?
A: Its value is “inactive”.

Q: What about the “inhibition zone (IZ)” value (Pseudomonas aeruginosa [11]) of the same molecule?
A: Its value is “inactive”.

Q: What about the zone of inhibition at 3905 µM (Streptococcus pyogenes [12]) of the same molecule?
A: The zone of inhibition at 3905 µM was 2 mm.

Q: And the “inhibition zone (IZ)” value (Candida albicans [13])?
A: The value was “inactive”.

Q: Which “inhibition zone (IZ)” value (Escherichia coli [14]) does the source give for `CC1(C)S[C@@H]2[C@H](NC(=O)[C@H](N)c3ccccc3)C(=O)N2[C@H]1C(=O)O` [AMPICILLIN] here?
A: Its value is “inactive”.

Q: And the zone of inhibition at 2862 µM (Staphylococcus aureus [15])?
A: Its zone of inhibition at 2862 µM is 15 mm.

Q: What about the zone of inhibition at 2862 µM (Staphylococcus aureus [16]) of the same molecule?
A: Its zone of inhibition at 2862 µM is 3 mm.

Q: What about the zone of inhibition at 2862 µM (Pseudomonas aeruginosa [17]) of the same molecule?
A: The zone of inhibition at 2862 µM was 2 mm.

Q: And the zone of inhibition at 2862 µM (Streptococcus pyogenes [18])?
A: The zone of inhibition at 2862 µM was 20 mm.

Q: With `Oc1ccc(/C=C/c2cc(O)c3c(-c4cc(O)cc(O)c4)c(-c4ccc(O)cc4)oc3c2)cc1` as the molecule, how does the “inhibition zone (IZ)” value (Escherichia coli [19]) read?
A: The value was “inactive”.

Q: What about the zone of inhibition at 2211 µM (Staphylococcus aureus [20]) of the same molecule?
A: Its zone of inhibition at 2211 µM is 2 mm.

Q: And the “inhibition zone (IZ)” value (Staphylococcus aureus [21])?
A: The value was “inactive”.

Q: What about the “inhibition zone (IZ)” value (Pseudomonas aeruginosa [22]) of the same molecule?
A: The value was “inactive”.

Q: And the zone of inhibition at 2211 µM (Streptococcus pyogenes [23])?
A: Its zone of inhibition at 2211 µM is 1 mm.

Q: What about the “inhibition zone (IZ)” value (Candida albicans [24]) of the same molecule?
A: The value was “inactive”.

Q: With `O=Cc1cc(O)c2c(-c3cc(O)cc(O)c3)c(-c3ccc(O)cc3)oc2c1` as the molecule, how does the “inhibition zone (IZ)” value (Escherichia coli [25]) read?
A: The value was “inactive”.

Q: What about the zone of inhibition at 2762 µM (Staphylococcus aureus [26]) of the same molecule?
A: Its zone of inhibition at 2762 µM is 1 mm.

Q: And the “inhibition zone (IZ)” value (Staphylococcus aureus [27])?
A: Its value is “inactive”.

Q: And the “inhibition zone (IZ)” value (Pseudomonas aeruginosa [28])?
A: The value was “inactive”.

Q: What about the zone of inhibition at 2762 µM (Streptococcus pyogenes [29]) of the same molecule?
A: The zone of inhibition at 2762 µM was 1 mm.

Q: What about the “inhibition zone (IZ)” value (Candida albicans [30]) of the same molecule?
A: Its value is “inactive”.
